Test results: ChEMBL document CHEMBL2062381, “Synthesis and in vitro evaluation of new chloroquine-chalcone hybrids against chloroquine-resistant strain of Plasmodium falciparum” (Bioorg Med Chem Lett, 2012); call rule not given here
In brackets after ≈: the same amount, converted by molar mass.

Assays:
[1] = tested on: Plasmodium yoelii; experiment: Inhibition of beta hematin formation in Plasmodium yoelii infected swiss mouse RBC after 16 hrs; type: functional, organism-based
In short: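 Source material was plasma from male Swiss mice (15–20 g) inoculated with 1 × 10⁵ P. yoelii-infected RBCs. Blood was taken by cardiac puncture at 50% parasitemia into 2.0% citrate and centrifuged. The 1.0 mL mix held 100 mM sodium acetate pH 5.1, plasma, hemin substrate and compound at […]. It ran in triplicate for 16 h at 37 °C with rotary shaking. The washed β-hematin pellet was dissolved in NaOH and read at 400 nm. IC50 came from nonlinear regression.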

[2] = tested on: Plasmodium falciparum; experiment: Antimalarial activity against chloroquine-susceptible Plasmodium falciparum 3D7 after 72 hrs by SYBR Green-I based fluorescence assay; type: functional, organism-based; details: 3D7, 72 h
In short: (§1)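 Asynchronous culture (>80% rings), 1.0% parasitized cell suspension at 0.8% parasitaemia, exposed to twofold serial dilutions of compound (DMSO stock 5 mg/mL). Incubated 72 h at 37 °C under 5% CO₂ in air. Lysis buffer with SYBR Green I added, then 1 h at 37 °C. Fluorescence read at 485/530 nm. IC₅₀ from logit regression of dose-response curves. Mean of three experiments in triplicate.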

[3] = tested on: Plasmodium falciparum; experiment: Antimalarial activity against chloroquine-resistant Plasmodium falciparum K1 after 72 hrs by SYBR Green-I based fluorescence assay; type: functional, organism-based; in short: as §1
[4] = Selectivity index, ratio of IC50 for african green monkey Vero cells to IC50 for Plasmodium falciparum; type: toxicity, cell-based; details: read-out: Ratio IC50
In short: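 SI = CC50/IC50. CC50 was measured in Vero monkey kidney cells (C1008) by MTT after 72 h exposure to compound dilutions, using nonlinear regression. IC50 came from a 72 h SYBR Green I fluorescence assay in P. falciparum (1.0% parasitized cells, 0.8% parasitaemia, mostly ring stages, 37 °C, 5% CO2). Those values came from logit regression.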

[5] = Inhibition of hydrogen peroxide-mediated hemin decomposition assessed as remaining hemin level at 20 uM after 30 mins by […] (reference value: 43%); type: functional
In short: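 Hemin (in 0.1 N NaOH) was mixed with BSA in 0.2 M sodium acetate pH 5.1 and compound, then equilibrated for 10 min at room temperature. The reaction was started with 20 mM H2O2 and ran 30 min at room temperature. Read-out was the decrease in Soret absorbance at 405 nm, reported as % hemin remaining. Controls used water instead of H2O2. Data are the mean of three experiments in triplicate.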

[6] = Plasmodium falciparum, K1, 72 h, read-out: IC50

SMILES	IC50 [1]	IC50 [2]	IC50 [3, 6]	selectivity ratio [4]	Activity [5]	IC50 [3]
COc1ccc(/C=C(\Oc2ccc(/C=N/Nc3ccnc4cc(Cl)ccc34)cc2)C(=O)c2ccc(Cl)cc2)cc1OC	3.46 µg/mL (≈ 5.78 µM)	84 nM	97.8 nM	1440	59%	–
COc1ccc(/C=C(\Oc2ccc(/C=N/Nc3ccnc4cc(Cl)ccc34)cc2)C(=O)c2ccc(Cl)cc2)c(OC)c1OC	3.52 µg/mL (≈ 5.6 µM)	124 nM	82.9 nM	837	63%	–
O=C(/C(=C/c1ccccc1)Oc1ccc(/C=N/Nc2ccnc3cc(Cl)ccc23)cc1)c1ccc(Cl)cc1	5.66 µg/mL (≈ 10.5 µM)	78.8 nM	110 nM	2360	–	–
O=C(/C(=C/c1ccc(F)cc1F)Oc1ccc(/C=N/Nc2ccnc3cc(Cl)ccc23)cc1)c1ccc(Cl)cc1	–	139 nM	170 nM	1040	–	–
O=C(/C(=C/c1ccc(Cl)cc1Cl)Oc1ccc(/C=N/Nc2ccnc3cc(Cl)ccc23)cc1)c1ccc(Cl)cc1	5.91 µg/mL (≈ 9.73 µM)	295 nM	–	560	–	Not Active
O=C(/C(=C/c1ccc([N+](=O)[O-])cc1)Oc1ccc(/C=N/Nc2ccnc3cc(Cl)ccc23)cc1)c1ccc(Cl)cc1	12.8 µg/mL (≈ 21.9 µM)	> 500 nM	–	–	–	Not Active
COc1cc(/C=C(\Oc2ccc(/C=N/Nc3ccnc4cc(Cl)ccc34)cc2)C(=O)c2ccc(Cl)cc2)cc(OC)c1OC	10.8 µg/mL (≈ 17.2 µM)	95.3 nM	123 nM	970	–	–
Cc1ccc(/C=C(\Oc2ccc(/C=N/Nc3ccnc4cc(Cl)ccc34)cc2)C(=O)c2ccc(Cl)cc2)cc1	5.58 µg/mL (≈ 10.1 µM)	112 nM	97.9 nM	1620	–	–
CCN(CC)CCCC(C)Nc1ccnc2cc(Cl)ccc12 (configuration not stated) [CHLOROQUINE]	3.75 µg/mL (≈ 11.7 µM)	–	–	–	65%	–
COc1ccc(/C=C(\Oc2ccc(/C=N/Nc3ccnc4cc(Cl)ccc34)cc2)C(=O)c2ccc(Cl)cc2)cc1	17.6 µg/mL (≈ 31 µM)	48.1 nM	96.9 nM	2050	–	–
O=C(/C(=C/c1ccc(F)cc1)Oc1ccc(/C=N/Nc2ccnc3cc(Cl)ccc23)cc1)c1ccc(Cl)cc1	15.6 µg/mL (≈ 28 µM)	29.1 nM	102 nM	6200	–	–
COc1ccc(OC)c(/C=C(\Oc2ccc(/C=N/Nc3ccnc4cc(Cl)ccc34)cc2)C(=O)c2ccc(Cl)cc2)c1	25 µg/mL (≈ 41.8 µM)	250 nM	125 nM	669	–	–
O=C(COc1ccc(/C=N/Nc2ccnc3cc(Cl)ccc23)cc1)c1ccc(Cl)cc1	16.4 µg/mL (≈ 36.4 µM)	36.7 nM	126 nM	800	–	–
O=C(/C(=C/c1cccc([N+](=O)[O-])c1)Oc1ccc(/C=N/Nc2ccnc3cc(Cl)ccc23)cc1)c1ccc(Cl)cc1	5.72 µg/mL (≈ 9.8 µM)	128 nM	315 nM	1340	–	–
COc1cc(OC)c(OC)cc1/C=C(\Oc1ccc(/C=N/Nc2ccnc3cc(Cl)ccc23)cc1)C(=O)c1ccc(Cl)cc1	10.6 µg/mL (≈ 16.9 µM)	90.5 nM	89.5 nM	728	–	–
O=C(/C(=C/c1ccc(Cl)cc1)Oc1ccc(/C=N/Nc2ccnc3cc(Cl)ccc23)cc1)c1ccc(Cl)cc1	8.38 µg/mL (≈ 14.6 µM)	145 nM	199 nM	1210	–	–
O=C(/C(=C/c1ccoc1)Oc1ccc(/C=N/Nc2ccnc3cc(Cl)ccc23)cc1)c1ccc(Cl)cc1	3.74 µg/mL (≈ 7.08 µM)	57.3 nM	115 nM	962	53%	–
